Bioassay records deposited in PubChem by several laboratories.
Only some compounds are listed: those with a hit (about 2.6% of all), similar ones and a draw of the others.
SKN-1 block: inhibitors of C. elegans SKN-1; C. elegans VP596 Pgst-4::GFP/RFP ratio, acrylamide-induced, 24 h; inhibition, % at 21.8 µM; 360,000 tested, 0.49% active;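 active = interference check ratio from 0.5 to 1.5 plus GFP to RFP signal ratio inhibition reaching or exceeding a fixed threshold, cut at about 30% in these data, passing the limit was not always enough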
Rce1 inh: yeast Ras-converting enzyme inhibition; 290,000 tested, 0.27% active; Q03530; calls only; yeast membranes, quenched prenylated peptide cleavage fluorescence;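 active = fall in fluorescence gain of 50% or more versus controls, with final raw signal at or below 3038400; inconclusive = same 50% fall but final raw signal above 3038400; inactive = fall in fluorescence gain under 50%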;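 also: plate controls were neutral control wells for no effect and wells lacking membranes for full effect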
GRK2 aptamer HTS: blocks RNA aptamer binding to human GRK2 | P25098 | inhibition of aptamer binding, % at 10 µM | bead flow cytometry, FAM-aptamer displacement from GRK2 | 330,000 tested, 0.59% active;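 active = inhibition of aptamer binding above 40%, roughly 3 SD of noise, on plates passing a quality check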;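 also: median bead fluorescence of bound FAM aptamer so fluorescent compounds give negative values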
Myeloid diff 2: promotes myeloid progenitor differentiation | ER-HoxA9 myeloid progenitors, lysozyme-GFP differentiation, flow cytometry | calls only at 10 µM | 360,000 tested, 1% active | AID 624256;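 active = normalized GFP-positive differentiation at or above the plate's own cutoff, the solvent-only control mean plus 3 SD; inconclusive = no clear call, values can overlap the other calls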;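 also: cells exposed to compound for four days before flow analysis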
T cell HTS: modulates CD8 T cell binding to vesicles; 330,000 tested, 0.068% active; 2C CD8+ T cell-vesicle binding, flow cytometry; stronger effect = lower value; response (vesicle binding), % at 7 µM;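 active = response, share of CD8 T cells binding vesicles, and their 90th percentile fluorescence all below set limits, cut at about 80% in these data, passing the limit was not always enough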;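 also: values below 100% mean blocked vesicle binding to the CD8+ T cells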
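Assay system – 2C mouse CD8+ T cells · Also added – QL9-loaded Drosophila micro-vesicles · Timing – Cell–vesicle co-incubation 1.5 h at 37 °C, staining 20 min on ice · Signal – flow cytometry of vesicle-bound cells · Measure – percent CD8+ FL2 mean versus row control · Controls – Peptide-free naked vesicles (low) and QL9 vesicles with 0.7% DMSO vehicle (high)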
Rin1 Abl inh: blocks binding of human Rin1 to Abl | P00519+Q13671 | TR-FRET Rin1/Abl binding, biochemical | inhibition, % at 7.35 µM | 360,000 tested, 0.4% active; in the data active = inhibition above about 5%, passing the limit was not always enough
The depositor's hits bear a star; i = inactive; ? = inconclusive; nt = no result shown; + = active, no number; ! = a repeat was not active.

SMILES | SKN-1 block | Rce1 inh | GRK2 aptamer HTS | Myeloid diff 2 | T cell HTS | Rin1 Abl inh
COc1ccc(CCN=Cc2ccccc2O)cc1OC | 7 | i | 0 | i | 132 | 1
Cc1ccc2nc3n(c(=O)c2c1)-c1ccccc1C(=O)NC3Cc1ccc(O)cc1 (centres undefined) | nt | nt | 5 | nt | 0 | nt
CCCN(C(=O)Cn1ncc2c(=O)oc3ccccc3c21)c1cccc(C)c1 | 17 | i | 6 | i | 664 | -1
COc1ccc(C(=O)N/N=C/c2sc(N3CCOCC3)nc2-c2ccccc2)cc1OC | 3 | i | 1 | i | 322 | -6
Cc1cc(NC(=O)Cn2nnc(-c3ccccc3NC(=O)c3ccccc3F)n2)no1 | 3 | i | 0 | i | 555 | -1
CC(C)C[C@H](NC(=O)c1nc[nH]c1C(=O)N1CCNCC1)C(=O)OCc1ccccc1 | 1 | + | 2 | i | 603 | 0
c1ccc(-c2nnc(SCc3nc4ccccc4[nH]3)n2Cc2ccco2)cc1 | 12 | i | 0 | i | 245 | -1
O=C(COC(=O)c1c(F)cccc1F)NCCNC(=O)COC(=O)c1c(F)cccc1F | 8 | i | 0 | i | 252 | 4
CC(C(=O)NN)n1nnc(N2CCOCC2)n1 (centres undefined) | -4 | i | 0 | i | 381 | -1
Nc1cccn2c(-c3ccc(Cl)c(Cl)c3)cnc12 | 10 | i | 0 | + | 206 | -5
O=C(NNC(=O)c1cc(Br)ccc1O)c1csc(N2CCOCC2)n1 | 8 | nt | 0 | i | 330 | 10*
COc1ccc(NC(=O)CSc2nc(O)cc(=O)n2-c2ccc(OC)cc2)cc1 | 2 | nt | 0 | + | 329 | -3
CC/C(C)=N/NC(=O)c1[nH]c2ccc(C)cc2c1-c1ccccc1 | 0 | i | 12 | + | 305 | 0
O=C(CN1CCN(S(=O)(=O)N2CCCCC2)CC1)Nc1cc(Cl)cc(Cl)c1 | 37* | i | 0 | i | 108 | 2
CC(C)(C)c1nnc(NC(=O)CCC2CCCCC2)s1 | 7 | nt | nt | i | nt | -1
CN(C)C(CNC(=O)c1ccc(-c2ccccc2)cc1)c1ccccc1 (centres undefined) | -5 | i | 0 | + | 217 | -1
Cc1cc(S(=O)(=O)N2CCN(Cc3ccccc3)CC2)c(C)s1 | 4 | i | 0 | i | 74* | 1
Cc1ccc(S(=O)(=O)N2CC=C(c3c(C)n(C)c4ccccc34)CC2)cc1 | 52* | i | 0 | i | 183 | -1
N/C(=N\OC(=O)C1CCCCC1)c1ccncc1 | 3 | i | 1 | i | 149 | 1
CC(C)c1ccc(OCc2cccc(C(=O)N/N=C/c3cccnc3)c2)cc1 | 20 | i | 0 | + | 295 | 3
O=C(CN1CCCCC1)NC(=O)NC1CCCCC1 | -2 | nt | 0 | i | 85 | 4
COc1cc2c(C#N)c(N3CCOCC3)nc(N)c2c(N)n1 | 6 | i | 0 | i | 368 | -4
CC(=O)NC(c1cc(Cl)c2ccccc2c1O)C(C)C (centres undefined) | 8 | nt | 3 | + | 191 | 0
O=C(NCC1CCCN1S(=O)(=O)c1cccs1)C(=O)Nc1ccccc1Cl (centres undefined) | 4 | i | 0 | i | 373 | 1
COc1ccc(N(CC(=O)NC2CCCCC2)C(=O)CNC(=O)c2cccs2)cc1 | 41* | i | 1 | i | 170 | 2
SMILES | SKN-1 block | Rce1 inh | GRK2 aptamer HTS | Myeloid diff 2 | T cell HTS | Rin1 Abl inh
CCCOc1ccc(-c2c(C(=O)N/N=C/c3ccncc3)nnn2-c2nonc2N)cc1 | 15 | i | 3 | i | 302 | 0
Brc1ccc(-c2nc(-c3ccccc3)no2)o1 | 79* | nt | 0 | i | 480 | -5
COc1cccc(CNC(=O)c2cc(S(=O)(=O)N3CCCCC3)c[nH]2)c1 | 1 | i | 1 | i | 592 | 6
O=C(/C=C/c1ccccc1)c1ccc(NC2=NCCCS2)cc1 | 12 | nt | 0 | i | 186 | 3
COc1ccc(/C=C/C(=O)Nc2cccc(C(C)=O)c2)cc1 | 9 | i | 88* | i | 280 | -3
N#C/C(=C/c1ccco1)c1nc2ccccc2s1 | 86* | i | 3 | i | 421 | 3
CCCOc1ccc(-c2nc3c(c(=O)[nH]c(=O)n3Cc3ccccc3)n2CCO)cc1OCC | 10 | + | 0 | i | 113 | -2
Nc1ccc2nc(-c3ccccc3)cnc2c1 | -5 | i | 3 | + | 476 | -9
CC1(C(=O)NCc2ccccc2)CSCC(=O)N1CC(F)(F)F (centres undefined) | -4 | nt | nt | i | nt | nt
Cn1ccnc1C(O)c1cccc(OCc2ccccc2)c1 (centres undefined) | 2 | i | 0 | i | 236 | 1
CC(C)NC(=O)c1ccc(-n2c(=S)[nH]c3ccccc3c2=O)cc1 | nt | i | 0 | nt | 216 | nt
Cc1ccc(C(=O)N/N=C/c2ccc(-c3ccccc3[N+](=O)[O-])o2)cn1 | 7 | i | 0 | i | 256 | -1
CCOC(=O)c1ccc(NC(=O)N2CCN(Cc3ccccc3)CC2)cc1 | 7 | + | 0 | i | 167 | 6
COc1ccc(NC(=O)CSc2nc(C3CC3)nc3ccccc23)cc1 | 6 | i | 0 | + | 172 | 2
Cc1cc(NS(=O)(=O)c2ccc(NC(=O)c3cc(-c4cccnc4)nc4ccc(Cl)cc34)cc2)no1 | 37* | i | 0 | i | 687 | -1
O=C(Nc1cccc(Cl)c1)c1cc(-c2ccco2)on1 | 39* | i | 0 | i | 360 | -3
CCOc1cccc2cc(C(=O)N3CCc4ccccc43)c(=O)oc12 | 47* | i | 0 | i | 343 | -3
COc1ccc(CCNC(=O)/C=C/c2ccc(S(=O)(=O)N3CCOCC3)cc2)cc1 | -12 | nt | 4 | i | 813 | -3
COC(=O)c1nc(N)sc1-c1ccc(Cl)c(Cl)c1 | 9 | + | 2 | i | 94 | -4
Cc1ccc(OC(C)C(=O)N=Nc2c(O)[nH]c3ccc([N+](=O)[O-])cc23)cc1 (centres undefined) | 2 | i | 18 | i | 853 | 2
O=C/C(=C\Nc1ccccn1)c1nc2cc(Cl)ccc2o1 | 4 | i | 0 | + | 252 | -2
Cc1cc(C)cc(C(=O)Oc2cc(C)[nH]c(=O)c2[N+](=O)[O-])c1 | 17 | i | 0 | i | 331 | 3
CN(C)CCCN(C(=O)c1ccc([N+](=O)[O-])s1)c1nc2cc3c(cc2s1)OCCO3 | 21 | i | 71* | i | 293 | -1
CC[C@H](C)C(N)c1cn(C(CCCN=C(N)N)C(=O)N2CCNCC2)nn1 (some centres undefined) | 15 | nt | 0 | i | 683 | 7
